Like-named read-outs stand apart in the source and are kept apart here. Marks after values point to notes of the source that are not given here.
Legend:
mice [1] = settings: mouse, cited from earlier work
mice [2] = settings: mouse, cited from earlier work; remark: listed apart in the source
mice [3] = settings: mouse, cited from earlier work; remark: listed apart in the source
mice [4] = settings: mouse; antagonism of nicotine-induced antinociception; cited from earlier work
mice [5] = settings: mouse, cited from earlier work; remark: listed apart in the source
mice [6] = settings: mouse; antagonism of nicotine-induced antinociception; cited from earlier work; remark: listed apart in the source
α4β2 nAChR = α4β2 nAChR (Rattus norvegicus, UniProt P09483+P12390); assay: [3H]epibatidine binding assay; settings: ratio of Ki values
mice [7] = assay: antagonism of nicotine-induced antinociception, tail-flick test; assay type: in vivo; settings: Mus musculus, sc, read-out: AD50 (µg/kg) tail-flick
mice [8] = assay: hot-plate test; assay type: in vivo, mouse
In short: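 Mice in a 10 cm glass cylinder on a 55.0 °C hot plate. Two control latencies, at least 10 min apart, per mouse; normal latency 8–12 sec. Endpoint: jumping or paw licking. Eight mice per dose got racemic hydrochloride test compound s.c. and were tested 5 min later. %MPE = [(test−control)/(40−control)]×100; ED50 from dose-response curve.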

mice [9] = assay: tail-flick test; assay type: in vivo, mouse
In short: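 D'Amour–Smith tail-flick in mice. Racemic hydrochloride test compound given s.c., with testing 5 min later. %MPE = [(test−control)/(10−control)]×100. 8–12 mice per dose, minimum four doses; ED50 with confidence limits from the dose-response curve.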

mice [10] = assay: antagonism of nicotine-induced antinociception, hot-plate test; assay type: in vivo, mouse; settings: for times more potent as an antagonist than varenicline in the hot-plate test: ratio of AD50 values
mice [11] = assay: spontaneous activity; assay type: in vivo, mouse; settings: ratio of ED50 values
mice [12] = assay: hypothermia; assay type: in vivo, mouse; settings: ratio of ED50 values
In short: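 Mouse rectal temperature read by thermistor probe (inserted 24 mm) and digital thermometer, just before and 30 min after s.c. saline or racemic hydrochloride test compound. Change in temperature calculated for each mouse.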

Chain of α4β2 nAChR (P12390 25-500): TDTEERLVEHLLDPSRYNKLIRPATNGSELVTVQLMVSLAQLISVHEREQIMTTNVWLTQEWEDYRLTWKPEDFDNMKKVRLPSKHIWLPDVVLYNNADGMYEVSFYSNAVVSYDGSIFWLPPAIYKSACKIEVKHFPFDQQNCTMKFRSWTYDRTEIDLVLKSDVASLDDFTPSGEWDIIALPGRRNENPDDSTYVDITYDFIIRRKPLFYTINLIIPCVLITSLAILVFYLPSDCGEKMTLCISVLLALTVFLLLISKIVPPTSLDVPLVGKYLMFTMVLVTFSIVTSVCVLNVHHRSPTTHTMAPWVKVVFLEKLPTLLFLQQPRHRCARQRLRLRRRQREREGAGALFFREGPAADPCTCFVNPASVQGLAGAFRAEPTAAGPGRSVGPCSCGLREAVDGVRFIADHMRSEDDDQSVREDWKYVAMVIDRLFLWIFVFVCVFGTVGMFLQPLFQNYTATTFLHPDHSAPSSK
Chain of α4β2 nAChR (P09483 31-630): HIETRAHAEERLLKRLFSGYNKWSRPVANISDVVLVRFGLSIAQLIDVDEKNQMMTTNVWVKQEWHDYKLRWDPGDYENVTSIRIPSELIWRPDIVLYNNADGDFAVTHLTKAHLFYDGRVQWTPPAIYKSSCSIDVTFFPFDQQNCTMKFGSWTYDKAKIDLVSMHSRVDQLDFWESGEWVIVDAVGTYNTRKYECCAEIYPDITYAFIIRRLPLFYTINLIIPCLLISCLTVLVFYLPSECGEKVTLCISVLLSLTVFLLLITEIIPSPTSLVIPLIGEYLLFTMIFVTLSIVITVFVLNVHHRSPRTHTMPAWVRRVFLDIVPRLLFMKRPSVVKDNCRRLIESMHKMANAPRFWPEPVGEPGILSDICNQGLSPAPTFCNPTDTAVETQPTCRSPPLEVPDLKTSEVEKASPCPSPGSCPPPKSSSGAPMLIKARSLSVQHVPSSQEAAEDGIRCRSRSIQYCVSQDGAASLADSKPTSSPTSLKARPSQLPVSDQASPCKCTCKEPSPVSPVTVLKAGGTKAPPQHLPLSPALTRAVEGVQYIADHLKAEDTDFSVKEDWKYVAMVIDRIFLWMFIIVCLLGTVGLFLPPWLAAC

In the case of `c1cnc2cc3c(cc2n1)[C@@H]1CNC[C@H]3C1` [varenicline, reference compound], the ED50 mg/kg hypothermia (mice [1]) is listed as 2.8 mg/kg, the “agonist activity in the tail-flick test” value (mice [2]) is listed as “inactive” and the “agonist activity in the hot-plate test” value (mice [3]) is listed as “inactive”. The “AD50 (µg/kg) hot-plate” value (mice [4]) was 470 µg/kg, the “ED50 mg/kg spontaneous activity” value (mice [5]) was 2.1 mg/kg and the “AD50 (µg/kg) tail-flick” value (mice [6]) was 0.2 µg/kg.
For `Clc1ccc([C@@H]2C[C@H]3CC[C@@H]2N3)cn1` [(−)-epibatidine, epibatidine], the ED50 mg/kg tail-flick (mice [2]) is listed as 0.0066 ^e mg/kg.
In the case of `Clc1ncc([C@H]2C[C@@H]3CC[C@H]2N3)cc1-c1ccccc1` [5a], the ED50 mg/kg hypothermia (mice [1]; (confidence limits)) is given as 0.4 ^g (0.1–0.9) mg/kg, the ED50 mg/kg tail-flick (mice [2]; (confidence limits)) is given as 0.7 ^g (0.5–1.0) mg/kg and the ED50 mg/kg hot-plate (mice [3]; (confidence limits)) is given as 1.0 ^g (0.5–2.0) mg/kg. For the same compound, the “times higher affinity at the α4β2 nAChR than nicotine” value (α4β2 nAChR) was 71 times, the “times higher affinity at the α4β2 nAChR than varenicline” value (α4β2 nAChR) was 6 times and the “ED50 mg/kg spontaneous activity” value (mice [5]; (confidence limits)) was 0.35 ^g (0.2–0.85) mg/kg.
`COc1ccc(-c2cc([C@H]3C[C@@H]4CC[C@H]3N4)cnc2Cl)cc1` [5k, 3′-(4-Methoxylphenyl)epibatidine] gave an ED50 (mice [7]) of 10 µg/kg.
In the case of `Clc1ccc([C@@H]2C[C@H]3CC[C@@H]2N3)cn1` [(+)-epibatidine, epibatidine], the ED50 mg/kg tail-flick (mice [2]) is given as 0.0061 ^e mg/kg.
In the case of `CN(C)c1cccc(-c2cc([C@H]3C[C@@H]4CC[C@H]3N4)cnc2Cl)c1` [5m, 3′-(3-Dimethylaminophenyl)epibatidine], the “agonist activity in the hot-plate test” value (mice [8]; mouse) is reported as “did not have agonist activity” and the “agonist activity in the tail-flick test” value (mice [9]; mouse) is reported as “did not have agonist activity”.
For `Fc1cccc(-c2cc([C@H]3C[C@@H]4CC[C@H]3N4)cnc2Cl)c1` [5c, 3′-(3-Fluorophenyl)epibatidine], the “times more potent as an antagonist than varenicline in the hot-plate test” value (“times more potent” below) (mice [10]) was 5.5 times.
For `Nc1cccc(-c2cc([C@H]3C[C@@H]4CC[C@H]3N4)cnc2Cl)c1` [5j, 3′-(3-Aminophenyl)epibatidine], the “times weaker than epibatidine (1), spontaneous activity” value (mice [11]) was 30 times, the “AD50 (µg/kg) hot-plate” value (mice [10]; mouse, antagonism of nicotine-induced antinociception, (confidence limits)) was 26 (5–90) µg/kg and the “times more potent” value (mice [10]) was 18 times. For the same compound, the “times weaker than epibatidine (1), hot-plate” value (mice [8]; ratio of ED50 values) was 75 times, the “times weaker than epibatidine (1), hypothermia” value (mice [12]) was 76 times and the “times weaker than epibatidine (1), tail-flick” value (mice [9]; ratio of ED50 values) was 57 times.
With `Clc1cccc(-c2cc([C@H]3C[C@@H]4CC[C@H]3N4)cnc2Cl)c1` [5e, 3′-(3-Chlorophenyl)epibatidine] the “times more potent” value (mice [10]) was 5.9 times and the “selectivity for α4β2 nAChR relative to α7 nAChR” value (α4β2 nAChR) was “greater than 2000 fold”.

— paper PMC2846203 (Journal of natural products, 2010)
